Screens deposited in PubChem BioAssay by several laboratories.
S1P1 ag pot – S1P1 (human) agonism or agonism potentiation; P21453; S1P1 CRE-bla cells, forskolin, beta-lactamase FRET, potentiator mode; S1P1 agonist co-added at EC20, 2 nM; 100% = saturating reference agonist, 0% = basal; activation, % at 9.5 µM; 0.57% of 56,000 active; AID 449;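 active = activation above a cutoff set at the mean activation of all tested compounds plus 3 SD, cut at about 54% in these data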;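 also: forskolin at 4 µM as EC80 and the EC20 agonist is SEW2871; 100% = SEW2871 at its EC100 plus forskolin at EC80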
M1 ag – M1 muscarinic receptor agonism; CHO-M1 cells, Fluo-4 calcium fluorescence, agonist mode; stronger effect = higher value; B-score at 10 µM; 3% of 64,000 active; AID 626;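 active = fluorescence rise, raw or as B-score row- and column-corrected plate score, outside the 99.7% band of its plate's samples, either direction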
S1P3 agonist – S1P3 (human) receptor agonism; AID 373; 0.1% of 60,000 active; activation, % at 4.5 µM; Q99500; S1P3 NFAT-BLA reporter cells, FRET ratio; relative to 1 µM S1P, basal subtracted;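 active = activation above the screen-wide mean plus 3 SD, cut at about 4.5% in these data, passing the limit was not always enough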
Target sequence (Q99500 whole entry, looked up): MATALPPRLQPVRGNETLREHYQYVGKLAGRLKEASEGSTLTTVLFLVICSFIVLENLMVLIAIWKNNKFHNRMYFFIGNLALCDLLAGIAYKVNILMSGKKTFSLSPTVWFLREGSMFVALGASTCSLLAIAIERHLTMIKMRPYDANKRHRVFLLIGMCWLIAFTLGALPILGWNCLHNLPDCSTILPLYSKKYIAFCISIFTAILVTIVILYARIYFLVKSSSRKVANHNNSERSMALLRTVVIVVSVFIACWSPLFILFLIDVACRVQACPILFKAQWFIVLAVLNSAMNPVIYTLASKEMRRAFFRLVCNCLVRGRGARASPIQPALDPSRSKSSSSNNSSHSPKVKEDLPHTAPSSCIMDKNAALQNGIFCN
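Assay system: CHO cells stably expressing human S1P3, Gα16 and NFAT-β-lactamase reporter. Timing: overnight plating, 4 h compound 37 °C, 2 h substrate RT. Signal: β-lactamase FRET emission ratio 460/535 nm. Measure: percent activation versus median 1 µM S1P response, basal-subtracted, per plate. Repeats: primary screen single test, confirmation screen in triplicate.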
M1 antag – M1 muscarinic receptor (rat) antagonism. P08482. CHO-M1 cells, Fluo-4 calcium, ACh EC80 antagonist mode; stronger effect = lower value. B-score at 10 µM. 3.4% of 64,000 active;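 active = calcium fluorescence response, raw or row-and-column corrected B-score, differing from the plate sample mean either way at a set confidence level, mostly lower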
D1 allo mod – D1 dopamine receptor (human) allosteric modulation | P21728 | B-score at 10 µM | AID 641 | HEK293 D1, CRE-luciferase, dopamine EC30 potentiation; actives deviate in either direction | 5.9% of 58,000 active;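 active = luminescence count or its row- and column-corrected plate score outside the 99.7% band of the plate's sample wells, on either side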
Active calls of the source: *; nt = not tested or not shown. Only some compounds are listed: those with a hit (about 11% of all), similar ones and a draw of the others.

SMILES	S1P1 ag pot	M1 ag	S1P3 agonist	M1 antag	D1 allo mod
CCC1Sc2ccccc2N(CC(=O)NCc2ccc3c(c2)OCO3)C1=O (stereo not given)	5.3	3.58	-0.5	-1.19	-2.63*
Cc1cc(C)n(-c2cc(-c3ccccc3)nc(C)n2)n1	nt	1.75	-1.9	0.168	0.806
Cn1c(=O)c2c(SCc3cccnc3)nc(CC(C)(C)C)nc2n(C)c1=O	-53.0	-0.337	0.1	-0.842	nt
CC(C)Nc1ncnc2c1cnn2-c1ccccc1	-1.8	-0.731	0.9	0.387	-4.42*
COc1ccc(CCn2c(=S)[nH]c3cc(C(=O)NCc4ccco4)ccc3c2=O)cc1OC	37.1	3.03*	-1.3	-0.492	nt
CCOC(=O)C(CO)(NC(C)=O)C(=O)OCC	-4.4	-0.328	-0.1	1.32*	0.157
COC(=O)C(NC=O)C(O)(Cc1ccccc1)C(F)(F)F (stereo not given)	0.9	0.766	0.2	-0.265	nt
CS(=O)(=O)N(CCc1ccccc1)CC(=O)NCC1CCCO1 (stereo not given)	-6.7	-0.138	-0.4	0.118	-0.0632
Cn1c(=O)c2c(nc(Br)n2C)n(C)c1=O	5.1	-0.0186	-0.6	0.694	-1.63*
CCOc1cc(-c2ccccc2)nc(N)n1	-25.1	0.612	0.0	0.723	8.15*
COc1ccc2c(c1OC)C(=O)N(c1cccc(C)c1)C2	nt	-0.6	-0.6	-0.31	-1.79
CCc1nn(CC(=O)NCCCN2CCCC2=O)c(=O)c2cc3sccc3n12	-31.7	-0.0367	-0.5	-0.417	0.131
O=C(Nc1ccc(Oc2ccccc2)cc1)c1cnc2n(c1=O)CCS2	94.0*	0.235	-1.3	-0.826	-1.61
CC(=O)N1CCN(c2ccc(NC(=O)COc3ccc(Cl)cc3Cl)cc2)CC1	2.6	-0.0749	-0.3	-0.213	-0.462
Fc1ccc(Br)cc1C1C=C(c2ccc(Br)s2)Nc2ncnn21 (stereo not given)	22.0	20.2*	-1.1	-0.372	0.86
CC(=O)Nc1sc2c(c1CN1CCN(c3ccccn3)CC1)CCCC2	14.9	-0.299	-0.6	-0.535	-3.28*
O=C(NC1CCCCC1)N(Cc1cc2cc3c(cc2[nH]c1=O)OCCO3)CC1CCCO1 (stereo not given)	-15.1	0.207	-1.0	0.494	nt
Cc1cccc(-n2ncc3c(NC(C)C)ncnc32)c1	4.2	-0.015	-0.9	-1.29	-3.57*
Nc1c2c(nc3ccn(Cc4ccccc4)c(=O)c13)CCC2	1.9	0.733	-1.0	-0.79	-3.23*
CCOC(=O)C(NC(C)=O)(Nc1cccc(F)c1)C(F)(F)F (stereo not given)	-9.3	-0.0135	-0.7	0.212	-6.42*
O=C(CCCCCN1C(=O)CCC1=O)NCc1ccccc1	6.2	-1.34	-0.7	2.12*	1.11
Cc1cc(C)nc(NCCCc2ccccc2)n1	-8.4	nt	0.0	nt	nt
CCc1ccc(NC(=O)c2cc(-c3ccco3)on2)cc1	55.7*	-0.249	-0.9	0.265	-2.37
Cn1cc(-c2nc3ccccc3[nH]2)c2ccccc21	-16.2	-0.664	-1.0	-0.0532	-4.12*
NC(=O)CSc1nnc(-c2ccc(S(=O)(=O)N3CCOCC3)cc2)n1Cc1ccccc1	1.2	-0.909	-0.9	2.34*	nt
SMILES	S1P1 ag pot	M1 ag	S1P3 agonist	M1 antag	D1 allo mod
Cc1nnc(NC(=O)c2sc3ccccc3c2Cl)s1	20.1	-0.339	0.0	0.501	-6.4*
COC(=O)COC(=O)c1ccc(Oc2nc(OC)nc(N(C)C)n2)cc1	-31.1	-0.725	-0.1	-0.00643	-0.137
c1ccc2c(c1)CCN2CCN1CCc2ccccc21	5.9	0.00968	-0.4	0.0109	-3.23*
COc1cc(C)c(S(=O)(=O)NCc2cccs2)cc1C	4.8	-0.394	-0.3	0.314	0.188
COc1cccc2sc(Nc3nc(-c4ccccn4)cs3)nc12	72.0*	0.597	-2.3	-0.244	-1.79
Clc1ccc(-c2nc3nc4ccccc4nc3n2Cc2ccco2)cc1	80.3*	0.0864	0.9	-0.431	-2.54
Cc1cccc(-n2ncc3c(NCCCn4ccnc4)ncnc32)c1	-8.7	0.0798	-1.1	-0.976	-4.11*
COc1ccc(N2C(=O)C3CCCN3C2c2ccc(C)o2)cc1Cl (stereo not given)	1.9	-0.132	0.8	-0.297	0.687
Cc1cc(C)nc(SCc2nnc(SCC(=O)N3CCCc4ccccc43)o2)n1	12.8	-0.237	-1.1	0.664	-0.00283
O=C(c1ccccc1)C(CCC(CN1CCOCC1)C(=O)c1ccccc1)CN1CCOCC1 (stereo not given)	92.6*	-0.28	-4.7	-0.0782	nt
CCOC(=O)Cc1csc(NC(=O)CSc2nnc(-c3ccc(C)cc3)o2)n1	-28.7	-0.13	-0.4	-0.217	0.57
CN1CCc2c(sc3c2c(=O)n(-c2ccccc2)c2nncn32)C1	-2.4	-0.512	-0.3	-0.0729	-0.758
O=c1cc(CN2CCN(Cc3ccccc3)CC2)c2cc(Cl)ccc2o1	-0.1	0.388	-0.8	-0.623	-4.21*
COc1ccccc1-c1nn2c(-c3ccccc3Cl)nnc2s1	nt	-1.98*	-0.6	-0.568	0.521
COc1ccc(CCNS(=O)(=O)c2ccc3c(c2)OCCO3)cc1	-10.8	-1.06	-0.5	0.0839	0.95
CCCOc1cccc(C2/C(=C(/O)c3ccncc3)C(=O)C(=O)N2CCCN(C)C)c1 (stereo not given)	-2.0	0.0242	0.6	1.69	-0.00527
COc1ccccc1-c1nn2c(-c3ccco3)nnc2s1	-4.6	2.68	-1.5	-0.859	nt
CCCCn1c(SCc2cccnc2)nc2c1c(=O)n(C)c(=O)n2C	10.3	0.744	1.4	-0.145	1.71
CC(=O)Nc1ccccc1NC(=O)C(F)(F)F	-17.6	-0.448	-0.3	1.78*	0.22
Cc1cc(C(=O)CSc2nnc(-c3cccnc3)n2-c2ccccc2F)c(C)n1C	101.3*	0.398	-0.7	-0.576	-1.37
Cc1ccc(Cn2c(SCC(C)C)nc3c2c(=O)n(C)c(=O)n3C)cc1	-8.3	-0.312	-0.1	-0.139	0.0966
COc1ccccc1NC(=O)Cc1csc(N)n1	4.1	0.377	1.3	0.356	0.682
CCCCCSc1nc2c(c(=O)[nH]c(=O)n2C)n1C	-11.1	2.73	-0.8	0.0247	2.49
COc1ccc(NCc2nnc(SCC(=O)c3ccc(OC)cc3)n2C)cc1	17.3	-0.939	-1.0	-0.43	-0.83
Cc1cc(C)cc(N(CC(=O)N2CCn3c2nc2ccccc23)S(=O)(=O)c2c(C)noc2C)c1	-25.0	-0.222	-0.5	0.0202	0.151
SMILES	S1P1 ag pot	M1 ag	S1P3 agonist	M1 antag	D1 allo mod
Cc1sc(NC(=O)c2ccco2)c(C(c2cccnc2)N2CCN(c3ccc(F)cc3)CC2)c1C (stereo not given)	-26.7	-0.307	-0.1	-0.000333	-2.99*
c1ccc(CSc2nnc(-c3ccncc3)o2)cc1	45.0	nt	2.8	nt	nt
COc1ccc(CNC(=O)c2cc(-c3cccs3)on2)cc1	-55.0	-0.121	0.2	-0.00288	-0.0201
O=C(O)CCCCCNC(=O)CCn1nnc2ccccc2c1=O	-26.1	0.0559	-1.9	1.58*	-0.306
CC#CCCCC(=O)Nc1ccc(C(=O)O)cc1	-7.2	-1.38	-0.3	-0.922	-3.09*
O=C1C(c2ccncc2)=C(O)c2ccccc21	-5.4	-0.865	0.1	-0.275	-2.48*
